Article PMC12462367 (RSC Advances, 2025)
Converted amounts (≈) assume the structure as drawn.

Key:
[1] = system: S. aureus ATCC 29213; experiment: MIC, broth microdilution; type: cell-based; conditions: Staphylococcus aureus, ATCC29213, read-out: Minimum inhibitory concentration (MIC), S. aureus ATCC 29213
Summary of the method: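 Broth microdilution following CLSI guidelines. Strain grown in Mueller–Hinton broth with shaking at 37 °C for about 5 h, then diluted to ~10^5 CFU mL−1 in wells. Test compound serially diluted over 0.05–256 μg mL−1, and plates incubated 37 °C for 18 h. MIC taken as the lowest concentration with no visible growth. Run in triplicate.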

[2] = system: S. aureus MRSA2; experiment: MIC, broth microdilution; type: cell-based, Staphylococcus aureus; conditions: for MIC: Staphylococcus aureus, MRSA2, read-out: Minimum inhibitory concentration (MIC), S. aureus MRSA2
Summary of the method: (§1)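 Broth microdilution per CLSI. Strains were grown in Mueller–Hinton broth on a shaker at 37 °C for about 5 h, then diluted to ~10^5 CFU mL−1. Test compound was serially diluted (0.05–256 μg mL−1), and plates were incubated at 37 °C for 18 h. MIC is the lowest concentration with no visible growth. Run in triplicate.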

[3] = system: B. subtilis ATCC6633; experiment: MIC, broth microdilution; type: cell-based
Summary of the method: as §1

[4] = system: B. cereus CMCC63303; experiment: MIC, broth microdilution; type: cell-based
Summary of the method: as §1

[5] = system: L. monocytogenes CICC21662; experiment: MIC, broth microdilution; type: cell-based
Summary of the method: as §1

[6] = system: E. faecalis ATCC29212; experiment: MIC, broth microdilution; type: cell-based
Summary of the method: as §1

[7] = system: S. aureus LN38; experiment: MIC, broth microdilution; type: cell-based, Staphylococcus aureus
Summary of the method: as §1

[8] = system: E. coli ATCC 25922; experiment: MIC, broth microdilution; type: cell-based, Escherichia coli; conditions: 16–24 h
Summary of the method: as §1

[9] = Cytotoxicity assay; type: cell-based; conditions: human, HK-2 cells
[10] = Cytotoxicity assay; type: cell-based; conditions: human, LO2 cells
[11] = system: rabbit red blood cells; experiment: Hemolysis assay; type: cell-based
Summary of the method: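 Test compound in PBS was mixed 1:1 with 4% defibrinated rabbit erythrocytes in PBS (final 2–256 μg mL−1) at 37 °C. Cells were pelleted (1000×g, 5 min) and supernatant absorbance read at 490 nm. Hemolysis % = (sample − PBS)/(Triton − PBS), with 1% Triton X-100 as positive and sterile PBS as negative reference. Triplicate.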

[12] = system: S. aureus ATCC 29213; experiment: Time-killing kinetics; type: cell-based, Staphylococcus aureus
[13] = system: S. aureus ATCC 29213; experiment: Drug resistance study; type: cell-based, Staphylococcus aureus; conditions: sub-MIC passage 28 days
[14] = system: S. aureus MRSA2 biofilm; experiment: Biofilm formation inhibition; type: cell-based, Staphylococcus aureus; conditions: 64 μg mL^−1 (8 × MIC)
Summary of the method: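 S. aureus MRSA2 was diluted 1:100 in TSB with 1% (w/v) glucose and incubated with test compound (256–2 μg mL−1) for 24 h at 37 °C; DMSO-matched controls. Wells were rinsed with PBS three times, air-dried, stained with 0.1% crystal violet for 15 min, destained with 95% ethanol and read at 595 nm. Inhibition % = (ODcontrol − ODsample)/ODcontrol × 100. Triplicate.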

[15] = system: S. aureus MRSA2 mature biofilm; experiment: Mature biofilm eradication; type: cell-based, Staphylococcus aureus; conditions: 128 μg mL^−1 (16 × MIC), 24 hours treatment
[16] = system: TNF-α in LPS-stimulated RAW 264.7 macrophages; experiment: TNF-α release, LPS-stimulated macrophages; type: cell-based
[17] = system: IL-6 in LPS-stimulated RAW 264.7 macrophages; experiment: IL-6 secretion, LPS-stimulated macrophages; type: cell-based; conditions: Mus musculus, RAW264.7, read-out: inhibition of IL-6 secretion
Summary of the method: (§2)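 RAW 264.7 cells (5 × 10^4 per well) were allowed to adhere overnight in DMEM with 10% FBS. Cells were pretreated with test compound for 2 h, then stimulated with LPS (e.g., 100 ng mL−1) for 24 h at 37 °C, 5% CO2. IL-6 and IL-1β in culture supernatants were measured by ELISA. Vehicle controls (e.g., 0.1% DMSO); ≥3 biological replicates.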

[18] = system: IL-1β in LPS-stimulated RAW 264.7 macrophages; experiment: IL-1β production, LPS-stimulated macrophages; type: cell-based; conditions: Mus musculus, RAW264.7, read-out: inhibition of IL-1β production
Summary of the method: as §2

[19] = system: NO in LPS-stimulated RAW 264.7 macrophages; experiment: Nitric oxide production, LPS-stimulated macrophages; type: cell-based; conditions: 128 μg mL^−1
Summary of the method: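 Murine RAW 264.7 macrophages (5 × 10^4 per well, DMEM with 10% FBS) were allowed to adhere overnight. Cells were pretreated with test compound for 2 h, then exposed to LPS (e.g., 100 ng mL−1) for 24 h at 37 °C under 5% CO2. Nitric oxide in culture supernatants was measured with a commercial detection kit. Vehicle controls (e.g., 0.1% DMSO); ≥3 biological replicates.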

[20] = system: S. aureus ATCC 29213; experiment: Membrane permeability assay; type: cell-based, Staphylococcus aureus; conditions: 4 × MIC (32 μg mL^−1); 2 hours
[21] = system: S. aureus ATCC 29213; experiment: Membrane potential assay; type: cell-based, Staphylococcus aureus
Summary of the method: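 S. aureus ATCC 29213 was grown overnight, brought to log phase (OD600 = 0.4), pelleted and resuspended in PBS at 10^6–10^7 CFU mL−1. Cells were exposed to test compound or 10 μM CCCP (depolarization control) for 15 min at room temperature in the dark. DiOC2(3) (BacLight kit) was then added for 30 min under the same conditions; red/green fluorescence ratio recorded. Triplicate.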

[22] = system: S. aureus ATCC 29213; experiment: Protein leakage; type: cell-based, Staphylococcus aureus; conditions: increasing concentrations (1 ×, 4 ×, 16 × MIC); 4 h
Summary of the method: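 After centrifugation (12 000×g, 10 min, 4 °C) and 0.22 μm filtration, supernatant protein was determined by BCA assay at 562 nm. Vehicle controls; technical triplicates.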

[23] = system: S. aureus ATCC 29213; experiment: DNA leakage; type: cell-based, Staphylococcus aureus; conditions: increasing concentrations (1 ×, 4 ×, 16 × MIC); 4 h
Summary of the method: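 Cells were pelleted (12 000×g, 10 min, 4 °C) and the supernatant passed through a 0.22 μm filter. Extracellular DNA was measured as A260 by microvolume spectrophotometry. Vehicle controls; technical triplicates.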

[24] = Plasma protein binding, equilibrium dialysis; type: in vitro ADME; conditions: Sprague-Dawley, rat
Summary of the method: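 Equilibrium dialysis: bags holding 0.5 mL of blank Sprague–Dawley rat plasma were placed in 40 mL of PBS containing test compound at 30 μM. Incubation was 24 h at 37 °C with shaking at 100 rpm. Both compartments were assayed by HPLC. Binding % = (A − B)/A, where A is the total concentration inside the bag and B the free concentration in the dialysate. Nonspecific binding controls; triplicate.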

| Structure (SMILES) | MIC [1] | MIC [2] | activity against B. subtilis ATCC6633 [3] | activity against B. cereus CMCC63303 [4] | activity against L. monocytogenes CICC21662 [5] | activity against E. faecalis ATCC29212 [6] | activity against S. aureus LN38 [7] | further results |
| --- | --- | --- | --- | --- | --- | --- | --- | --- |
| CCN(CC)c1ccc(C=O)c(O)c1 [C, 4-(diethylamino)-2-hydroxybenzaldehyde] | > 256 µg/mL | > 256 µg/mL | >256 | >256 | >256 | >256 | >256 | Minimum inhibitory concentration (MIC), S. aureus MRSA2 ([2]; clinically isolated methicillin-resistant S. aureus MRSA2, 16–24 h): >256 µg/mL |
| CCN(CC)c1ccc(C=NNC(=O)c2ccccc2)c(O)c1 [D1, N′-(4-(diethylamino)-2-hydroxybenzylidene)benzohydrazide] | > 256 µg/mL | > 256 µg/mL |  |  |  |  |  |  |
| CCN(CC)c1ccc(C=NNC(=O)c2ccncc2)c(O)c1 [D2, N′-(4-(diethylamino)-2-hydroxybenzylidene)isonicotinohydrazide] | > 256 µg/mL | > 256 µg/mL |  |  |  |  |  |  |
| CCN(CC)c1ccc(C=NNC(=O)c2ccc(C)cc2)c(O)c1 [D3, N′-(4-(diethylamino)-2-hydroxybenzylidene)-4-methylbenzohydrazide] | > 256 µg/mL | > 256 µg/mL |  |  |  |  |  |  |
| CCN(CC)c1ccc(C=NNC(=O)c2ccccn2)c(O)c1 [D5, N′-(4-(diethylamino)-2-hydroxybenzylidene)picolinohydrazide] |  | 8 µg/mL (≈ 25.6 µM) | 16 | 8 | 8 | 8 | 16 | Minimum inhibitory concentration (MIC), E. coli ATCC 25922 [8]: >256 µg/mL; viability at 24 h, 256 μg mL^−1 [9]: > 85%; viability at 24 h, 256 μg mL^−1 [10]: > 85%; hemolysis at 256 μg mL^−1 ([11]; 256 μg mL^−1): no significant hemolysis; hemolytic activity against rabbit RBCs ([11]; 2 to 256 μg mL^−1, 4% rabbit RBCs, 37 °C): no hemolytic activity; time to complete eradication of bacteria ([12]; 8 × MIC): ≤ 10 h; eradication of bacterial colonies ([12]; S. aureus ATCC 29213, 8 × MIC (64 μg mL^−1), within 10 hours): > 99.9%; increase of MIC after serial passage [13]: 16 fold; suppression of biofilm formation [14]: > 95%; clearance of mature biofilms [15]: > 95%; lowest concentration at which TNF-α suppression emerges ([16]; LPS-stimulated RAW 264.7): 8 µg/mL; inhibition at 128 µg/mL ([16]; Mus musculus, RAW264.7, read-out: inhibition of TNF-α release): 40%; inhibition at 128 µg/mL [17]: 46%; inhibition at 128 µg/mL [18]: 39%; reduction of nitric oxide (NO) synthesis [19]: 53%; membrane permeabilization (PI uptake) [20]: near-complete PI uptake; membrane depolarization (DiOC2(3) red/green fluorescence ratio) [21]: significant decrease; leakage of proteins into culture medium [22]: dose-dependent efflux; leakage of DNA into culture medium [23]: dose-dependent efflux; fraction unbound at 24 h, 30 μM [24]: 0.134 |
| CCN(CC)c1ccc(C=Nc2cc(C)ccc2O)c(O)c1 [D9, 2-((4-(diethylamino)-2-hydroxybenzylidene)amino)-4-methylphenol] | > 256 µg/mL | > 256 µg/mL |  |  |  |  |  |  |
| CCN(CC)c1ccc(C=Nc2cc(C)c(Br)cn2)c(O)c1 [D10, 2-(((5-bromo-4-methylpyridin-2-yl)imino)methyl)-5-(diethylamino)phenol] | > 256 µg/mL | > 256 µg/mL |  |  |  |  |  |  |
| CN[C@H](CC(C)C)C(=O)N[C@H]1C(=O)N[C@@H](CC(N)=O)C(=O)N[C@H]2C(=O)N[C@H]3C(=O)N[C@H](C(=O)N[C@H](C(=O)O)c4cc(O)cc(O)c4-c4cc3ccc4O)[C@H](O)c3ccc(c(Cl)c3)Oc3cc2cc(c3O[C@@H]2O[C@H](CO)[C@@H](O)[C@H](O)[C@H]2O[C@H]2C[C@](C)(N)[C@H](O)[C@H](C)O2)Oc2ccc(cc2Cl)[C@H]1O [Vancomycin] | 1 µg/mL (≈ 0.69 µM) | 2 µg/mL (≈ 1.38 µM) | 1 | 1 | 1 | 2 | 1 |  |
